Test results reported in ChEMBL document CHEMBL1122526, “Pyridonecarboxylic acids as antibacterial agents. 4. Synthesis and antibacterial activity of 7-(3-amino-1-pyrrolidinyl)-1-ethyl-6-fluoro-1,4 -dihydro-4-oxo-1,8-naphthyridine-3-carboxylic acid and its analogues” (1984).
Values after ≈ are worked out from the molar mass of the structure shown.

Key:
Type in all cases: functional
Escherichia coli [1] = assay: In vitro antibacterial activity against Escherichia coli NIHJ JC-2
Pseudomonas aeruginosa [2] = assay: in vitro antibacterial activity against Pseudomonas aeruginosa Tsuchijima
Staphylococcus aureus [3] = assay: In vitro for antibacterial activity against Staphylococcus aureus 209P JC-1
Escherichia coli [4] = assay: Compound was evaluated in vivo for oral antibacterial activity against Escherichia coli P-5101 at a dose of 9E6
Procedure, shortened: (§1)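 Mice were given a systemic infection and then treated by the oral route. Challenge doses in cells per mouse were 5 × 10^8 for S. aureus 50774, 9 × 10^6 for E. coli P-5101 and 4 × 10^3 for P. aeruginosa 12. The protective dose is given in mg/kg.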

Staphylococcus aureus [5] = assay: Compound was evaluated in vivo for oral antibacterial activity against Staphylococcus aureus 50774 at a dose of 5E8; procedure, shortened: as §1
Pseudomonas aeruginosa [6] = assay: Compound was evaluated in vivo for oral antibacterial activity against Pseudomonas aeruginosa 12 at a dose of 4E3; procedure, shortened: as §1
Pseudomonas aeruginosa [7] = assay: Compound was evaluated in vivo for oral antibacterial activity iagainst Pseudomonas aeruginosa 12 at a dose of 4E3; procedure, shortened: as §1

SMILES	MIC (Escherichia coli [1]) [µg/mL]	MIC (Pseudomonas aeruginosa [2]) [µg/mL]	MIC (Staphylococcus aureus [3]) [µg/mL]	ED50 (Escherichia coli [4]) [mg/kg]	ED50 (Staphylococcus aureus [5]) [mg/kg]	ED50 (Pseudomonas aeruginosa [6]) [mg/kg]	ED50 (Pseudomonas aeruginosa [7]) [mg/kg]
CCn1cc(C(=O)O)c(=O)c2cc(F)c(N3CCC(OC=O)C3)nc21 (centres undefined)	1.56 (≈ 4.47 µM)	3.13 (≈ 8.96 µM)	0.39 (≈ 1.12 µM)				
CCn1cc(C(=O)O)c(=O)c2cc(F)c(N3CCC(NC)C3)nc21 (centres undefined)	0.2 (≈ 0.598 µM)	1.56 (≈ 4.67 µM)	0.39 (≈ 1.17 µM)	1.4	4.8	6.5	
CN(C)C1CCN(c2nc3c(cc2F)c(=O)c(C(=O)O)cn3CCF)C1 (centres undefined)	0.2 (≈ 0.546 µM)	6.25 (≈ 17.1 µM)	0.78 (≈ 2.13 µM)				
NC1CCN(c2nc3c(cc2F)c(=O)c(C(=O)O)cn3CCF)C1 (centres undefined)	0.1 (≈ 0.296 µM)	0.39 (≈ 1.15 µM)	0.39 (≈ 1.15 µM)	2.8	4.6	6.3	
C=Cn1cc(C(=O)O)c(=O)c2cc(F)c(N3CC(N)C3)nc21	0.1 (≈ 0.329 µM)	0.39 (≈ 1.28 µM)	1.56 (≈ 5.13 µM)				
C=Cn1cc(C(=O)O)c(=O)c2cc(F)c(N3CCC(NC(C)=O)C3)nc21 (centres undefined)	0.78 (≈ 2.16 µM)	12.5 (≈ 34.7 µM)	1.56 (≈ 4.33 µM)				
CCn1cc(C(=O)O)c(=O)c2cc(F)c(N3CCC(NN)C3)nc21 (centres undefined)	1.56 (≈ 4.65 µM)	12.5 (≈ 37.3 µM)	0.39 (≈ 1.16 µM)				
CC(=O)N(C)C1CCN(c2nc3c(cc2F)c(=O)c(C(=O)O)cn3CCF)C1 (centres undefined)	1.56 (≈ 3.96 µM)	25 (≈ 63.4 µM)	0.39 (≈ 0.989 µM)				
CCn1cc(C(=O)O)c(=O)c2cc(F)c(N3CCC(NCC(F)(F)F)C3)nc21 (centres undefined)	1.56 (≈ 3.88 µM)	50 (≈ 124 µM)	0.78 (≈ 1.94 µM)				
CCn1cc(C(=O)O)c(=O)c2cc(F)c(N3CCC(CNC(C)=O)CC3)nc21	1.56 (≈ 4 µM)	25 (≈ 64 µM)	0.78 (≈ 2 µM)				
CCn1cc(C(=O)O)c(=O)c2cc(F)c(N3CCC(N(C)C)C3)nc21 (centres undefined)	0.78 (≈ 2.24 µM)	6.25 (≈ 17.9 µM)	1.56 (≈ 4.48 µM)				
CCn1cc(C(=O)O)c(=O)c2cc(F)c(N3CCCC(N)C3)nc21 (centres undefined)	0.78 (≈ 2.33 µM)	6.25 (≈ 18.7 µM)	0.78 (≈ 2.33 µM)				
C=Cn1cc(C(=O)O)c(=O)c2cc(F)c(N3CCC(NC=O)C3)nc21 (centres undefined)	0.39 (≈ 1.13 µM)	3.13 (≈ 9.04 µM)	0.78 (≈ 2.25 µM)				
CCn1cc(C(=O)O)c(=O)c2cc(F)c(N3CC(N)C(O)C3)nc21 (centres undefined)	1.56 (≈ 4.64 µM)	3.13 (≈ 9.31 µM)	1.56 (≈ 4.64 µM)				
C=Cn1cc(C(=O)O)c(=O)c2cc(F)c(N3CCC(N)C3)nc21 (centres undefined)	0.025 (≈ 0.0785 µM)	0.2 (≈ 0.628 µM)	0.2 (≈ 0.628 µM)	0.72	1.6	1.6	
CCn1cc(C(=O)O)c(=O)c2cc(F)c(N3CCC(N(C)C(C)=O)C3)nc21 (centres undefined)	6.25 (≈ 16.6 µM)	25 (≈ 66.4 µM)	0.78 (≈ 2.07 µM)				
CC(=O)NC1CCN(c2nc3c(cc2F)c(=O)c(C(=O)O)cn3CCF)C1 (centres undefined)	1.56 (≈ 4.1 µM)	25 (≈ 65.7 µM)	1.56 (≈ 4.1 µM)				
CCn1cc(C(=O)O)c(=O)c2cc(F)c(N3CCC(NC(C)=O)C3)nc21 (centres undefined)	6.25 (≈ 17.2 µM)	6.25 (≈ 17.2 µM)	0.78 (≈ 2.15 µM)				
CCCNC1CCN(c2nc3c(cc2F)c(=O)c(C(=O)O)cn3CC)C1 (centres undefined)	6.25 (≈ 17.2 µM)	> 100	25 (≈ 69 µM)				
CCn1cc(C(=O)O)c(=O)c2cc(F)c(N3CC(OC)C3)nc21	3.13 (≈ 9.74 µM)	6.25 (≈ 19.5 µM)	0.78 (≈ 2.43 µM)				
C=Cn1cc(C(=O)O)c(=O)c2cc(F)c(N3CCC(N(C)C(C)=O)C3)nc21 (centres undefined)	3.13 (≈ 8.36 µM)	25 (≈ 66.8 µM)	1.56 (≈ 4.17 µM)				
CCn1cc(C(=O)O)c(=O)c2cc(F)c(N3CCC(O)C3)nc21 (centres undefined)	0.78 (≈ 2.43 µM)	0.78 (≈ 2.43 µM)	0.39 (≈ 1.21 µM)	6.8	5.5	42	
C=Cn1cc(C(=O)O)c(=O)c2cc(F)c(N3CCC(NC)C3)nc21 (centres undefined)	0.1 (≈ 0.301 µM)	0.78 (≈ 2.35 µM)	0.78 (≈ 2.35 µM)	2	1.6	3.7	
CCn1cc(C(=O)O)c(=O)c2cc(F)c(N3CC(O)C3)nc21	0.78 (≈ 2.54 µM)	3.13 (≈ 10.2 µM)	0.78 (≈ 2.54 µM)				
CCNC1CCN(c2nc3c(cc2F)c(=O)c(C(=O)O)cn3CC)C1 (centres undefined)	0.78 (≈ 2.24 µM)	3.13 (≈ 8.98 µM)	0.78 (≈ 2.24 µM)				
CCn1cc(C(=O)O)c(=O)c2cc(F)c(N3CC(N4CCOCC4)C3)nc21	6.25 (≈ 16.6 µM)	50 (≈ 133 µM)	1.56 (≈ 4.14 µM)				
CCn1cc(C(=O)O)c(=O)c2cc(F)c(N3CCC(NC(N)=O)C3)nc21 (centres undefined)	3.13 (≈ 8.61 µM)	25 (≈ 68.8 µM)	6.25 (≈ 17.2 µM)				
CCn1cc(C(=O)O)c(=O)c2cc(F)c(N3CCNCC3)nc21 [ENOXACIN]	0.2 (≈ 0.624 µM)	0.78 (≈ 2.44 µM)	0.78 (≈ 2.44 µM)	1.8	10	9	
CCn1cc(C(=O)O)c(=O)c2cc(F)c(N3CCC(N)C3)nc21 (centres undefined) [ESAFLOXACIN]	0.1 (≈ 0.312 µM)	0.39 (≈ 1.22 µM)	0.2 (≈ 0.624 µM)	1.7	3	3.7	

More lines, in order of falling MIC (Escherichia coli [1]), values ahead:

MIC (Escherichia coli [1]) [µg/mL]	MIC (Pseudomonas aeruginosa [2]) [µg/mL]	MIC (Staphylococcus aureus [3]) [µg/mL]	SMILES	ED50 (Escherichia coli [4]) [mg/kg]	ED50 (Staphylococcus aureus [5]) [mg/kg]	ED50 (Pseudomonas aeruginosa [6]) [mg/kg]	ED50 (Pseudomonas aeruginosa [7]) [mg/kg]
12.5 (≈ 28.5 µM)	> 100	1.56 (≈ 3.56 µM)	CCn1cc(C(=O)O)c(=O)c2cc(F)c(N3CCC(NC(=O)c4ccccc4)CC3)nc21				
12.5 (≈ 34.5 µM)	50 (≈ 138 µM)	6.25 (≈ 17.2 µM)	CCn1cc(C(=O)O)c(=O)c2cc(F)c(N3CCCC(C(N)=O)C3)nc21 (centres undefined)				
6.25 (≈ 15.6 µM)	100 (≈ 250 µM)	1.56 (≈ 3.9 µM)	C=Cn1cc(C(=O)O)c(=O)c2cc(F)c(N3CCC(NCC(F)(F)F)C3)nc21 (centres undefined)				
3.13 (≈ 9.33 µM)	6.25 (≈ 18.6 µM)	0.78 (≈ 2.33 µM)	CCn1cc(C(=O)O)c(=O)c2cc(F)c(N3CCC(O)CC3)nc21				
3.13 (≈ 9.33 µM)	25 (≈ 74.6 µM)	1.56 (≈ 4.65 µM)	CCn1cc(C(=O)O)c(=O)c2cc(F)c(N3CCCC(O)C3)nc21 (centres undefined)				
3.13 (≈ 9.33 µM)	25 (≈ 74.6 µM)	0.78 (≈ 2.33 µM)	CCOC1CN(c2nc3c(cc2F)c(=O)c(C(=O)O)cn3CC)C1				
1.56 (≈ 4.48 µM)	12.5 (≈ 35.9 µM)	0.39 (≈ 1.12 µM)	CCn1cc(C(=O)O)c(=O)c2cc(F)c(N3CCC(CN)CC3)nc21				
1.56 (≈ 3.75 µM)	6.25 (≈ 15 µM)	0.78 (≈ 1.87 µM)	CCn1cc(C(=O)O)c(=O)c2cc(F)c(N3CCC(NC(=O)C(F)(F)F)C3)nc21 (centres undefined)				
0.78 (≈ 2.24 µM)	3.13 (≈ 8.99 µM)	0.78 (≈ 2.24 µM)	CCn1cc(C(=O)O)c(=O)c2cc(F)c(N3CCC(NC=O)C3)nc21 (centres undefined)				
0.39 (≈ 1.15 µM)	12.5 (≈ 36.8 µM)	0.2 (≈ 0.589 µM)	CCn1cc(C(=O)O)c(=O)c2cc(F)c(N3CCC(Cl)C3)nc21 (centres undefined)				
0.39 (≈ 1.13 µM)	3.13 (≈ 9.04 µM)	3.13 (≈ 9.04 µM)	C=Cn1cc(C(=O)O)c(=O)c2cc(F)c(N3CCC(N(C)C)C3)nc21 (centres undefined)				
0.2 (≈ 0.568 µM)	0.78 (≈ 2.21 µM)	0.78 (≈ 2.21 µM)	CNC1CCN(c2nc3c(cc2F)c(=O)c(C(=O)O)cn3CCF)C1 (centres undefined)	2.8	15	19.3	
0.2 (≈ 0.598 µM)	1.56 (≈ 4.67 µM)	0.2 (≈ 0.598 µM)	CCn1cc(C(=O)O)c(=O)c2cc(F)c(N3CCC(N)CC3)nc21	6.3	> 25		16.2
0.1 (≈ 0.326 µM)	0.78 (≈ 2.55 µM)	0.78 (≈ 2.55 µM)	CCn1cc(C(=O)O)c(=O)c2cc(F)c(N3CC(N)C3)nc21	4.1	8.8	12.5	
